What is called IC50 is the concentration that gives 50% inhibition. The low end stands for higher potency, the high end for lower potency. What is called inhibition is the relative decrease from the control value, in per cent.

For assay [1], the target named is T1, Angiotensin-converting enzyme (Rattus norvegicus, UniProt P47820).
T1 sequence (P47820 whole entry): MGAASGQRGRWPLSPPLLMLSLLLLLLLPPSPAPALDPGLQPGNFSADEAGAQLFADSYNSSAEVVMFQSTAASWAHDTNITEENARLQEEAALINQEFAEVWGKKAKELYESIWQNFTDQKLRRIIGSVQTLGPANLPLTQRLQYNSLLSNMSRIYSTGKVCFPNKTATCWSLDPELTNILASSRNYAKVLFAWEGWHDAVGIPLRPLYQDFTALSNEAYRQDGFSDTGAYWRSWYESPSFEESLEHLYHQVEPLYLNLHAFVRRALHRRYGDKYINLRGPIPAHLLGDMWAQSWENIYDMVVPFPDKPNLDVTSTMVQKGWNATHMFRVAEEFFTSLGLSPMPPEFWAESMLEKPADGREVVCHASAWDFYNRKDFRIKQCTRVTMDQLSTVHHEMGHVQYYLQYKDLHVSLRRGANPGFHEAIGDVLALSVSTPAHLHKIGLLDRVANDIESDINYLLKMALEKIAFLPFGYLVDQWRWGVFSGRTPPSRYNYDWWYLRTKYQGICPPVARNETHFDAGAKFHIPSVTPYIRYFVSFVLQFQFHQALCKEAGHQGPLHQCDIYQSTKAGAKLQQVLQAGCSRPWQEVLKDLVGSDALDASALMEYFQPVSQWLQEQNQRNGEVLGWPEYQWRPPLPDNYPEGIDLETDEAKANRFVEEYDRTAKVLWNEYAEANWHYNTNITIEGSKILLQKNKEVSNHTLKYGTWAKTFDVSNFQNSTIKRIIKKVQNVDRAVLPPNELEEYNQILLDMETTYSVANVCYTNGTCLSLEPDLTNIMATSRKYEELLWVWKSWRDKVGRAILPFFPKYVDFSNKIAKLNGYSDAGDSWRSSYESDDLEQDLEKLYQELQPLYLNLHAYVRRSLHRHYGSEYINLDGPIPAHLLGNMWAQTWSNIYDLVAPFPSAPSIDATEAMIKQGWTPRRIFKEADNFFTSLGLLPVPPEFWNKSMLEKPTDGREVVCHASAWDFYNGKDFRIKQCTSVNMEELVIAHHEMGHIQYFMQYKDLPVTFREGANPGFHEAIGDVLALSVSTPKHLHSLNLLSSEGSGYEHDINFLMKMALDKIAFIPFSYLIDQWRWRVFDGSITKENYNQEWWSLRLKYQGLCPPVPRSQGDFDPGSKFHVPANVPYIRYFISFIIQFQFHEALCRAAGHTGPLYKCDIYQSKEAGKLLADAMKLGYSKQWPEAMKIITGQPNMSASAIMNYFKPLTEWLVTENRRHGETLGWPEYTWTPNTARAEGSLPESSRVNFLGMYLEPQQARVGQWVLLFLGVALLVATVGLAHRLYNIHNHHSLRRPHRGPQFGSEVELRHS
As to the kind of experiment: In vitro inhibition of rat angiotensin I converting enzyme. Put shortly: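 ACE purified from rat testis, 0.02 pmol/100 µL final, preincubated 15 min at 37 °C with varying inhibitor in 50 mM Tris-HCl pH 8.0. N-Cbz-Phe-His-Leu added to 0.05 mM final, 15 min; stopped with 2 M NaOH. His-Leu measured fluorimetrically (ex 365, em 495 nm) against a His-Leu calibration curve. IC50 is the mean ± SEM of three experiments in triplicate.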

The target in assay [2] is T2, Neprilysin (Mus musculus) (UniProt Q61391).
T2 sequence (whole entry): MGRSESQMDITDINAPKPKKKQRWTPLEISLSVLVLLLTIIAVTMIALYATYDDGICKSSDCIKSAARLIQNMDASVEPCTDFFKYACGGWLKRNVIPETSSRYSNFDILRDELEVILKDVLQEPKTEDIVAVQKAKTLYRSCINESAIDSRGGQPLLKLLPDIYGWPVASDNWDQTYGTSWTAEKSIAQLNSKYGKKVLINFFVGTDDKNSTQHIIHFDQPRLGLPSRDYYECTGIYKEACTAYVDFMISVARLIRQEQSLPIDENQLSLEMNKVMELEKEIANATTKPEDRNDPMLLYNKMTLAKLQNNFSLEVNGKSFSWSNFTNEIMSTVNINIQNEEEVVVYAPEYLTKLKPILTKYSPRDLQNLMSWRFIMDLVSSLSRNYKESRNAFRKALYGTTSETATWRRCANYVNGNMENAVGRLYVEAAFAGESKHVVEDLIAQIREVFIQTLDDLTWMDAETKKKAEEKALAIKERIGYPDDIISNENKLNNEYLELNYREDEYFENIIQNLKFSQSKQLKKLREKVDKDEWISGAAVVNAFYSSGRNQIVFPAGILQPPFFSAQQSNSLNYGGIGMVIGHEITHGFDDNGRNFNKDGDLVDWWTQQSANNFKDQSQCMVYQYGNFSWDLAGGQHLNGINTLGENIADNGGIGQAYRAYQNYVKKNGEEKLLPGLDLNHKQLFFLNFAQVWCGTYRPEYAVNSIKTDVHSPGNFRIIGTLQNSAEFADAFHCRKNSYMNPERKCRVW
The experiment in a line: In vivo percent inhibition activity against kidney Neutral endopeptidase 2 hr after oral administration of a dose of 2.6 x 10e-5 mol/kg. It is filed as organism-based. In outline:
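Mice given a single oral dose in 10% ethanol/10% cremophor/80% water; kidneys taken 2 h later and homogenized at 4 °C in 50 mM Tris-HCl pH 7.4. Membrane fraction (100000g) preincubated 5 min at 25 °C with bestatin and captopril, then incubated 10 min with [3H]-D-Ala2-Leu-enkephalin (2 × 10^-8 M). [3H]Tyr-D-Ala-Gly counted; blanks contained 10^-5 M retrothiorphan.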

Assay [3] addresses T3, Neprilysin (Oryctolagus cuniculus, UniProt P08049).
T3 sequence (P08049 whole entry): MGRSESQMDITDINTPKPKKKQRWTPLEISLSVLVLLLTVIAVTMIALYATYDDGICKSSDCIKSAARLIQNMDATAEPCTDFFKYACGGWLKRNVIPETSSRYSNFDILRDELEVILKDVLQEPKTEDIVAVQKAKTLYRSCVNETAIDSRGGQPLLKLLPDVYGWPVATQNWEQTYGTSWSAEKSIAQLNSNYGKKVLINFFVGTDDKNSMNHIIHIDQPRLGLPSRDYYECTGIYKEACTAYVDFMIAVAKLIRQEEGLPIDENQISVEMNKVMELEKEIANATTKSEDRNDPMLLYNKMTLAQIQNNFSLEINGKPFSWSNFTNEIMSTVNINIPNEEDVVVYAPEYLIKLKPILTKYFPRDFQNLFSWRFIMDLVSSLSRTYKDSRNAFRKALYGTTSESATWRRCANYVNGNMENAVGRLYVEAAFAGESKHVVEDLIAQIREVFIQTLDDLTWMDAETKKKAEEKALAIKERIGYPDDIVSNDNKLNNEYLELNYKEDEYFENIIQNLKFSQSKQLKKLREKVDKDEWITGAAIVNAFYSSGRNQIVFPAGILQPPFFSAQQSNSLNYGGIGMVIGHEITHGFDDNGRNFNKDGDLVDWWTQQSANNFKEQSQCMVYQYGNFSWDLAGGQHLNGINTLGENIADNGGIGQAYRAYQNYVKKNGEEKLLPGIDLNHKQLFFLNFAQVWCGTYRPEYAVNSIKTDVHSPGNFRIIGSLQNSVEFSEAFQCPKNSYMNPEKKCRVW
As to the kind of experiment: In vitro inhibition of neutral endopeptidase. Put shortly: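 NEP purified from rabbit kidney, 1 pmol/100 µL final, preincubated 15 min at 25 °C with increasing inhibitor concentrations in 50 mM Tris-HCl pH 7.4. Substrate [3H]-D-Ala2-Leu-enkephalin at 20 nM final, 30 min; stopped with 0.5 M HCl. [3H]Tyr-D-Ala-Gly separated on polystyrene beads and counted by scintillation. IC50 is the mean ± SEM of three independent experiments run in triplicate.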

With `O=C(NCC(=O)N1[C@@H](c2ccc(O)cc2)CC[C@H]1C(=O)O)[C@@H](S)Cc1ccc(O)cc1`, the concentration for half-maximal inhibition (IC50) was 0.46 nM in assay [1] and 6.36 nM in assay [3]. The inhibition in assay [2] turned out to be 25%.

For the molecule `COc1ccc(C[C@H](S)C(=O)NCC(=O)N2[C@@H](c3ccccc3OC)CC[C@H]2C(=O)O)cc1`, the IC50 stood at 2.2 nM in assay [1] and 2.5 nM in assay [3].

In the case of `C[C@H](NC(=O)[C@@H](S)Cc1ccccc1)C(=O)N1[C@@H](c2ccccc2)CC[C@H]1C(=O)O`, the results for the IC50 in assay [1] and in assay [3] were 45 nM and 10 nM, respectively.

With `Cc1cccc(C2CCC(C(=O)O)N2C(=O)CNC(=O)[C@@H](S)Cc2ccc(O)cc2)c1` (some centres not stated), the values for the IC50 in assay [1] and in assay [3] were 3.1 nM and 1.5 nM, respectively.

As to `COc1ccc(C[C@H](S)C(=O)NCC(=O)N2[C@@H](c3ccccc3O)CC[C@H]2C(=O)O)cc1`, the IC50 in assay [1] amounted to 0.42 nM; in assay [3], 2.2 nM.

Consider `Cc1ccccc1[C@@H]1CCC(C(=O)O)N1C(=O)CNC(=O)[C@@H](S)Cc1ccc(O)cc1` (single isomer, unassigned), for which the IC50 in assay [1] worked out at 12.5 nM; in assay [3], 5.1 nM.

`Nc1ccc([C@H]2CC[C@@H](C(=O)O)N2C(=O)CNC(=O)[C@@H](S)Cc2ccc(O)cc2)cc1`: the concentration for half-maximal inhibition (IC50) amounted to 23 nM in assay [1] and 26 nM in assay [3].

Turning to `CC[C@H](C)C(S)C(=O)NCC(=O)N1[C@@H](c2ccccc2)CC[C@H]1C(=O)O` (some centres not stated), the IC50 in assay [1] was determined as 3.7 nM; in assay [3], 50 nM.

Regarding `O=C(NCC(=O)N1[C@@H](c2cccc(O)c2)CC[C@H]1C(=O)O)[C@@H](S)Cc1cccc(O)c1`, the IC50 came to 3.2 nM in assay [1] and 4.3 nM in assay [3].

Turning to `NCCCCC(S)C(=O)NCC(=O)N1[C@@H](c2ccccc2)CC[C@H]1C(=O)O` (some centres not stated), the IC50 in assay [1] came to 403 nM; in assay [3] it was 500 nM.

As to `O=C(NCC(=O)N1[C@@H](c2ccccc2O)CC[C@H]1C(=O)O)[C@@H](S)Cc1ccccc1`, the IC50 in assay [1] worked out at 0.5 nM; in assay [3], 1 nM.

For `Cc1ccccc1[C@@H]1CCC(C(=O)O)N1C(=O)CNC(=O)[C@@H](S)Cc1ccccc1` (single isomer, unassigned; 18), the 50% inhibitory concentration (IC50) in assay [1] stood at 48 nM; in assay [3], 17 nM.

Take `O=C(NCC(=O)N1[C@@H](c2ccccc2)CC[C@H]1C(=O)O)[C@@H](S)Cc1ccc(O)cc1`: the IC50 in assay [1] turned out to be 4.2 nM; in assay [3], 3.4 nM.

In the case of `O=C(NCC(=O)N1[C@@H](c2cccc(O)c2)CC[C@H]1C(=O)O)C(S)Cc1ccc(F)cc1` (some centres not stated), the IC50 in assay [1] worked out at 3.8 nM; in assay [3], 5.3 nM.

Regarding `Cc1cccc([C@H]2CC[C@@H](C(=O)O)N2C(=O)CNC(=O)[C@@H](S)Cc2ccccc2)c1`, the half-maximal inhibitory concentration (IC50) stood at 6.2 nM in assay [1] and 2.3 nM in assay [3].

For `COc1ccccc1[C@H]1CC[C@@H](C(=O)O)N1C(=O)CNC(=O)[C@@H](S)Cc1ccc(O)cc1`, the IC50 in assay [1] came to 4.5 nM; in assay [3], 3.4 nM.

As to `O=C(NCC(=O)N1[C@@H](c2cccc(O)c2)CC[C@H]1C(=O)O)[C@@H](S)Cc1ccccc1`, the figures for the IC50 in assay [1] and in assay [3] were 1.5 nM and 2.4 nM, respectively.

Take `Nc1ccc(C[C@H](S)C(=O)NCC(=O)N2[C@@H](c3ccccc3)CC[C@H]2C(=O)O)cc1`: the IC50 in assay [1] amounted to 3.5 nM; in assay [3] it was 1.8 nM.

Take `O=C(NCC(=O)N1[C@@H](c2ccccc2)CC[C@H]1C(=O)O)[C@H](S)Cc1ccccc1`: the IC50 stood at 25 nM in assay [1] and 3.2 nM in assay [3].

With `Cc1ccccc1C1CC[C@H](C(=O)O)N1C(=O)CNC(=O)[C@@H](S)Cc1ccccc1` (single isomer, unassigned), the IC50 in assay [1] stood at 112 nM; in assay [3], 25 nM.

For `O=C(NCC(=O)N1[C@@H](c2ccccc2O)CC[C@H]1C(=O)O)C(S)Cc1ccc(Cl)cc1` (some centres not stated), the IC50 turned out to be 0.9 nM in assay [1] and 1.2 nM in assay [3].

Turning to `Cc1ccccc1[C@@H]1CCC(C(=O)O)N1C(=O)CNC(=O)[C@@H](S)Cc1ccccc1` (single isomer, unassigned; 17), the IC50 worked out at 33 nM in assay [1] and 8.5 nM in assay [3].

In the case of `O=C(O)c1ccc(CC(S)C(=O)NCC(=O)N2[C@@H](c3ccccc3O)CC[C@H]2C(=O)O)cc1` (some centres not stated), the IC50 in assay [1] came out at 5.3 nM; in assay [3] it was 62 nM.
